Hits are enriched below; roughly 1.3% of the tested compounds scored in any of these assays.
Lipid droplet: modulators of hepatic lipid droplet formation; AML12 mouse hepatocytes, oleate lipid droplets, BODIPY imaging; inhibition, % at 6.5 µM; 240,000 tested, 0.4% active;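 active = lipid droplet intensity inhibited by at least 50%, with more than 500 cells counted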
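Test system: AML12 mouse liver cells; schedule: overnight exposure; technique: high-content imaging of BODIPY-stained droplets and DAPI nuclei; read-out: % inhibition of corrected integrated BODIPY droplet signal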
GASC-1 inh: blocks human GASC-1 demethylase activity. 330,000 tested, 0.069% active. inhibition, % at 2.35 µM. GST-JMJD2C(1-420) H3K9me3 demethylation, DELFIA europium. AID 2099;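 active = more than half of a compound's replicate wells show inhibition beyond 50%, single wells judged on their own value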;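 note: signal counts dimethyl H3K9 product captured on neutravidin plate; 0% = median of DMSO wells and 100% = 0.3 times that DMSO median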
procasp3 activ: procaspase-3 (human) activation; P42574; recombinant procaspase-3 D3A, Ac-DEVD-pNA absorbance 405 nm; activation, % at 8.5 µM; 330,000 tested, 0.11% active;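 active = activation above the mean of all tested compounds plus 3 SD, cut at about 21% in these data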;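 note: 0% = DMSO alone and 100% = DMSO wells spiked with extra 5 µM PC-3 D3A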
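Technique: 405 nm absorbance of p-nitroaniline, reads at 0 and 120 min; Test system: Procaspase-3 D3A mutant; Incubation: 1 h enzyme-compound preincubation, then 2 h substrate reaction, 25 °C; Repeats: singlicate, each compound tested once; Benchmarks: low control DMSO wells, high control DMSO plus 5 µM PC-3 D3A.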
VLA-4 inh: inhibition in a human VLA-4 binding assay | P13612 | AID 2557 | 330,000 tested, 0.2% active | VLA-4 expressing cells, ligand binding flow cytometry | inhibition, % (about 7 µM as worked out from the volumes in the protocol); in the data active = inhibition above about 50%
proCasp7 act: activates human procaspase-7, counter-screen for procaspase-3 activators | recombinant procaspase-7, Ac-DEVD-pNA absorbance 405 nm; D23A/D198A/D206A triple mutant, cannot self-cleave; scale: DMSO 0, 5 µM enzyme 100 | activation, % at 8.5 µM | P55210 | 330,000 tested, 0.093% active;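 active = percent activation above the screen-wide mean plus 3 SD, cut at about 25% in these data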
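Assay system: Uncleavable procaspase-7 mutant enzyme / Input: 2 µM procaspase-7 mutant as dispensed / Dosing: single nominal 8.5 µM compound dose, 0.8% DMSO final / Timing: 1 h enzyme–compound preincubation and 2 h substrate reaction, both 25 °C / Detection: p-Nitroaniline absorbance at 405 nm, read at 0 and 120 min / Replication: singlicate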
GRK2 aptamer HTS: blocks RNA aptamer binding to human GRK2 | 330,000 tested, 0.59% active | inhibition of aptamer binding, % at 10 µM | P25098 | bead flow cytometry, FAM-aptamer displacement from GRK2;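 active = inhibition of aptamer binding above 40%, roughly 3 SD of noise, on plates passing a quality check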;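 note: median bead fluorescence of bound FAM aptamer so fluorescent compounds give negative values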
PC3 dual counter: counter-screen for dual procaspase-3/7 activators: human procaspase-3 activation | shares compounds with proCasp7 act | recombinant PC-3 D3A, Ac-DEVD-pNA absorbance 405 nm; aspartates 9, 28, 175 changed to alanine; 100% = enzyme control | activation, % at 8.5 µM | 290 tested, under 10 active | AID 493114;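 active = mean percent activation across triplicates above a set limit taken from the earlier primary procaspase-3 screen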;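 note: 0% = DMSO wells and 100% = DMSO wells with 5 µM added PC-3 D3A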
Procasp7 act: activates human procaspase-7, confirming dual procaspase activators; activation, % at 8.5 µM; 290 tested, under 10 active; recombinant procaspase-7, Ac-DEVD-pNA absorbance 405 nm; D23A/D198A/D206A mutant that cannot self-cleave; AID 493115; shares compounds with proCasp7 act;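 active = mean activation above a set limit carried over from the earlier primary screen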;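 note: 0% = DMSO only and 100% = DMSO with added 5 µM PC-7 enzyme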
* hit, by the source's call; i = inactive; . = no result given.

SMILES | Lipid droplet | GASC-1 inh | procasp3 activ | VLA-4 inh | proCasp7 act | GRK2 aptamer HTS | PC3 dual counter | Procasp7 act
CC(C)c1ccc(N=Cc2c(O)c3ccccc3oc2=O)cc1 | 7 | 0 | 22* | 7 | 30* | 0 | -29 | -34
Cc1ccccc1CSc1nc2ccccc2c(=O)n1C | . | 1 | -2 | 7 | -6 | 0 | . | .
C[C@@]12CCC=C[C@H]1[C@H](c1ccc(F)c(/C=C/c3ccccc3)c1)N(Cc1ccccc1)C2=O | -7 | 0 | 1 | -8 | -3 | 2 | . | .
O=C(CNc1cccc(C(F)(F)F)c1)Nc1cccc(S(=O)(=O)N2CCCC2)c1 | . | -2 | 1 | 1 | 5 | 2 | . | .
Cc1ccc(C2CC(=O)N3CN(Cc4ccco4)CSC3=C2C#N)cc1 (stereo unspecified) | . | 10 | -6 | -17 | -4 | 0 | . | .
Fc1cccc(-c2cc3nc(-c4ccccc4)cc(N4CCC5(CC4)OCCO5)n3n2)c1 | 0 | -6 | 22* | -11 | 30* | 2 | -26 | -28
CC(C)CNC(=O)c1cccc(NC(=O)c2ccco2)c1 | -2 | 4 | -1 | 6 | 9 | 0 | . | .
Cn1c(=O)c2[nH]c(CN3CCN(Cc4ccccc4)CC3)nc2n(C)c1=O | 12 | 29 | -3 | 8 | 14 | . | . | .
COc1ccc(/C=C(\NC(=O)c2ccc(C)cc2)C(=O)Nc2ccc(C(=O)O)cc2)cc1 | -5 | -8 | 2 | 8 | 2 | 2 | . | .
c1ccc(C2=NN(c3ccccc3)CC2)cc1 | -7 | 4 | 36* | 12 | 39* | 0 | -30 | -34
COC(=O)C1=C(C)NC(C)=C(C(=O)OC)C1C(=O)OCCN1C(=O)c2ccccc2C1=O | . | 3 | -13 | -10 | 44* | 0 | 2 | 0
COc1ccc(NC(=O)CCC2COc3ccccc3O2)c(OC)c1 (stereo unspecified) | 13 | 2 | -1 | 4 | 0 | 1 | . | .
COc1ccc2c(c1)c(CC(=O)NCc1cc([N+](=O)[O-])ccc1O)c(C)n2C(=O)c1ccc(Cl)cc1 | 6 | -4 | -4 | -7 | -9 | 0 | . | .
COc1ccc2c(-c3ccc(S(N)(=O)=O)cc3)c(-c3ccc(S(C)(=O)=O)cc3)sc2c1 | . | . | 23* | 36 | 44* | 3 | -28 | -38
OC[C@@H]1[C@@H](c2ccc(F)cc2)C(c2ccccc2)=NN1c1ccccc1 | . | . | 30* | . | 34* | 0 | -30 | -35
CCn1cc(/C=C(\NC(=O)c2ccccc2OC)C(=O)N2CCN(C)CC2)c2ccccc21 | -3 | -5 | -1 | 2 | 9 | 0 | . | .
CNc1cc(CSC)nc(SCc2ccc(Cl)cc2Cl)n1 | . | -14 | 0 | -8 | 10 | 1 | . | .
COc1ccc(Cl)cc1N=Cc1c(O)c2ccccc2oc1=O | -6 | 1 | 19 | 2 | 42* | 2 | -5 | -4
CC[C@H]1C(c2ccc(F)cc2)=NN(c2ccccc2)[C@@H]1CO | . | . | -1 | . | 2 | 0 | . | .
COc1ccc(-c2cc(C(=O)Nc3cccnc3)c3ccccc3n2)cc1OC | -11 | -22 | 0 | 8 | -13 | 2 | . | .
CC(C)OC(=O)CC(=O)CSc1nc2c(cc1C#N)CCCCC2 | -8 | -6 | 18 | -9 | 37* | 0 | -20 | -21
CC1CCC(C(C)C)C(OC(=O)COC(=O)c2cc(O)ccc2N)C1 (stereo unspecified) | -12 | 13 | 41* | -11 | 50* | 2 | -30 | -35
CCc1ccc(NC(=O)CSc2nc3n[nH]c(C)c3c(=N)n2-c2cccc(OC)c2)cc1 | 16 | -5 | 11 | -5 | 4 | 0 | . | .
CC(C)CCN1CCC(n2nccc2NC(=O)c2ccc3c(c2)OCO3)CC1 | -11 | 0 | 8 | 8 | 7 | 1 | . | .
Cc1ccc2nc(-c3ccc(NC(=O)C(C)Sc4nncs4)cc3)sc2c1 (stereo unspecified) | . | 15 | 3 | 0 | 30* | 2 | 2 | -2

Source: PubChem (several laboratories)
